Experimental data as given in publication PMC6092455 (International Journal for Parasitology: Drugs and Drug …, 2018).
“Also recorded” adds a separate entry of the source.

Columns and labels:
[1] = molecular target: T1, B. divergens proteasome β5 subunit (chymotrypsin-like activity) (Babesia divergens, UniProt A0AAD9GDK3); test: Suc-LLVY-AMC proteasome activity assay with B. divergens crude cell lysates; format: biochemical; settings: for inhibition at 1 µM: read-out: Reduction of Suc-LLVY-AMC measured activity
T1 sequence (A0AAD9GDK3 69-280): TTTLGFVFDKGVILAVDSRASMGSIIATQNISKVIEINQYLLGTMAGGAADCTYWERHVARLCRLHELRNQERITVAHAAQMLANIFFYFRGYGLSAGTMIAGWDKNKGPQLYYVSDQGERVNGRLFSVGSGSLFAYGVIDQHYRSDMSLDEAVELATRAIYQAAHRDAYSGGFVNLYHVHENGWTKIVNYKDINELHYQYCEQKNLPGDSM
In short: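 Crude lysate made from B. divergens-infected RBCs (~15% parasitemia): saponin lysis, PBS washes, sonication in 20 mM HEPES pH 8.0, 1 µM E64, 0.03% SDS, 1 mM ATP; pooled from 10 cultures. Lysate pre-incubated 30 min at 37 °C with 1 µM test compound. Then 10 µM Suc-LLVY-AMC added; fluorescence 360/465 nm read every 1 min for 1 h at 37 °C. Run in triplicate.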

HeLa cells = test: Cell toxicity assay, HeLa cells; format: cell-based, human; settings: for IC50: Homo sapiens, HeLa, 48 h, read-out: IC50 values, HeLa cells, 48 h, AlamarBlue
B. microti [2] = test: Pre-treatment of B. microti infected red blood cells prior to mouse infection; format: in vivo, Babesia microti; settings: infected blood pre-treated with 400 nM for 1 h
In short: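 Infected blood pooled from three B. microti-infected mice (50% parasitemia). Exposed to test compound at 400 nM final, or to matching DMSO, for 1 h at 37 °C, 5% CO₂. Then injected i.p. (150 µl, 800 × 10⁶ infected RBCs) into three treated and three control BALB/c mice. Parasitemia counted daily for 8 DPI on Diff-Quik thin smears; Cmax and Tmax calculated in R.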

B. microti [3] = test: Treatment of B. microti infected mice; format: in vivo, Babesia microti
In short: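 Six female BALB/c mice (~20 g) infected i.p. with 150 µl B. microti-infected blood (50% parasitemia, ~800 × 10⁶ infected RBCs). Dosed i.p. daily from 1 to 7 DPI with test compound at 0.75 mg/kg in PBS or with vehicle (150 µl; three mice each). Activity and appearance observed. Parasitemia counted daily to 15 DPI on tail-snip thin smears. AUC (Riemann sums), Cmax and Tmax compared by t-test.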

B. microti [4] = test: Parasitemia in B. microti infected mice treated on 5 and 6 DPI; format: in vivo, Babesia microti; settings: BALB/c mice, 0.75 mg/kg i.p. on 5 and 6 DPI
In short: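 Eight female BALB/c mice infected i.p. with B. microti-infected blood (150 µl, 50% parasitemia, ~800 × 10⁶ infected RBCs). Test compound at 0.75 mg/kg in PBS, or vehicle, given i.p. on 5 and 6 DPI (four mice per group). Parasitemia read as percent from thin blood smears taken by tail snip; blood collected on 7 DPI.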

[5] = rats; ref Yang et al., 2011; cited from earlier work
[6] = system: B. microti proteasome (chymotrypsin-like activity); test: Suc-LLVY-AMC activity assay on B. microti lysates from treated mice; format: in vivo, Babesia microti; settings: mice treated 0.75 mg/kg on 5 and 6 DPI, pooled blood collected 7 DPI
PMJ2R mouse macrophages = test: Cell viability assay, PMJ2R mouse macrophages; format: cell-based; settings: 200 nM, 48 h
In short: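 PMJ2R macrophages grown in RPMI 1640 with gentamicin, amphotericin B and 10% heat-inactivated FCS. Serially diluted test compound added to cultures, with 0.004% DMSO in medium as control. Medium changed every 12 h; 48 h at 37 °C, 5% CO₂. Calcein AM (live) and ethidium homodimer III (dead) staining, counted by flow cytometry. Triplicate cultures; mean ± SD; unpaired t-test.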

[7] = BALB/c mice, 0.75 mg/kg i.p. daily 1-7 DPI

Compound | inhibition at 1 µM [1] [%] | IC50 (HeLa cells) [nM] | Reduction of Cmax (parasitemia) on Tmax (7 DPI) compared to control group (B. microti [2]) [%] | Adverse effects on spontaneous activity and physical appearance of mice (B. microti [3]; [7]) | Peak parasitemia levels and area under curve (AUC) compared to PBS (B. microti [3]; [7]) | Microscopic appearance of non-parasited RBCs (B. microti [3]; BALB/c mice, 0.75 mg/kg i.p. daily 1-7 DPI (data not shown)) | Parasitemia on 5, 6 and 7 DPI compared to untreated control (B. microti [3]; daily intra-peritoneal treatment of infected mice) | Reduction of Suc-LLVY-AMC measured activity ([1]; 1 μM inhibitor, pilot experiments (data not shown)) | Parasite load (parasitemia, mean) at 5 DPI (B. microti [4]; 5 DPI) [%] | Parasite load (parasitemia, mean) at 7 DPI (B. microti [4]; 7 DPI) [%] | Plasma clearance [5] [mL/min/kg] | Terminal half-life [5] [min] | Tissue distribution [5] | Reduction of Suc-LLVY-AMC activity in B. microti lysates compared to untreated control [6] [%] | Fold more potent against B. divergens compared to HeLa (HeLa cells; ratio of IC50 values HeLa / B. divergens ex vivo culture) | Toxicity to PMJ2R macrophages (PMJ2R mouse macrophages) | Survival rate of PMJ2R cells (PMJ2R mouse macrophages; medium changed every 12 h) [%]
CC(C)C[C@H](NC(=O)[C@H](Cc1ccccc1)NC(=O)c1cnccn1)B(O)O [Bortezomib, bortezomib] | 96 | 7 ± 1 |  |  |  |  |  |  |  |  |  |  |  |  |  |  | 
CC(C)C[C@H](NC(=O)[C@H](CCc1ccccc1)NC(=O)CN1CCOCC1)C(=O)N[C@@H](Cc1ccccc1)C(=O)N[C@@H](CC(C)C)C(=O)[C@@]1(C)CO1 [Carfilzomib] | > 90 | 59 ± 36 | 31.2 | no adverse effects | significantly reduced | did not change | lower parasitemia | completely inhibiting this activity | 47.4 ± 6.3 | 41.5 ± 2.9 | 195 to 319 | 5 to 20 | rapid and wide tissue distribution | 33 | 2–3.5 fold | did not show any toxicity; also recorded: did not affect cell viability | 71.1
